From PubChem BioAssay AID588806 (The Scripps Research Institute Molecular Screening Center, 2011) come the findings set out here.

The experiment addresses Palmitoyl-protein thioesterase ABHD10, mitochondrial (Mus musculus) (UniProt Q6PE15). As to the kind of experiment: endogenous mouse ABHD10 activity inhibitors – cell-based, competitive gel ABPP, fluorescence, PME-1 inhibitor project, late-stage follow-up (AID 588806). The conditions noted are these: BW5147 mouse T cells, in situ FP-Rh gel ABPP, 4 h, stronger effect = higher value. The method, boiled down:
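test system = in situ endogenous ABHD10, murine T cells derived from BW5147 | buffer or medium = serum-free RPMI for cell treatment, homogenate at 1 mg/mL protein | doses = three test concentrations per compound, 0.25, 0.1 and 0.05 µM | timing = compound 4 h 37 °C, probe 30 min 25 °C | detection = in-gel fluorescence after SDS-PAGE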

Usually inhibition stands for the change of the read-out against control, counted positive when it falls.

Palmitoyl-protein thioesterase ABHD10, mitochondrial (Mus musculus), sequence (Q6PE15 whole entry, looked up): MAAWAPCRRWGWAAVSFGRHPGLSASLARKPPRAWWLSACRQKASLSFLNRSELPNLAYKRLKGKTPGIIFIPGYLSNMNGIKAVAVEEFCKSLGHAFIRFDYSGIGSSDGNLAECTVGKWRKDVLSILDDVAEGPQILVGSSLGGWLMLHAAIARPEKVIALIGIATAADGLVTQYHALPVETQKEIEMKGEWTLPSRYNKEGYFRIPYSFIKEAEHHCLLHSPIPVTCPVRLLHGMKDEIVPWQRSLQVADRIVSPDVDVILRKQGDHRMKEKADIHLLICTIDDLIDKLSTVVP

For `CCCOC(=O)N1C(=O)[C@@](CC)(c2ccc(C)cc2)N1C(=O)OCCC`, the inhibition was 90% (at 0.25 µM); 60% (inhibition, at 0.05 µM); 80% (inhibition, at 0.1 µM).

As to `CC[C@@]1(c2ccc(C)cc2)C(=O)N(C(=O)OC(C)C)N1C(=O)OC(C)C`, the inhibition (at 0.25 µM) was 90%; the inhibition (inhibition, at 0.05 µM) was found to be 75%; the inhibition (inhibition, at 0.1 µM) worked out at 70%.

Consider `C=CCOC(=O)N1C(=O)[C@@](CC)(c2ccc(C)cc2)N1C(=O)OCC=C`, for which the inhibition runs as follows: (at 0.25 µM) 70%; (inhibition, at 0.05 µM) 40%; (inhibition, at 0.1 µM) 60%.
